From ChEMBL document CHEMBL4270541, “Synthesis and antimicrobial evaluation of amino sugar-based naphthoquinones and isoquinoline-5,8-diones and their halogenated compounds” (Eur J Med Chem, 2018)
≈ marks a conversion by molar mass, not a printed value. Calls of active or inactive are those of the source. No cut-off for these calls is given here.

What was measured:
[1] = system: Staphylococcus epidermidis; assay: Antimicrobial activity against Staphylococcus epidermidis INCQS 00016 ATCC 12228 at 256 ug/ml after 24 hrs by microdilution assay; format: functional, organism-based; settings: ATCC 12228 INCQS 00016
[2] = system: Escherichia coli; assay: Antimicrobial activity against Escherichia coli INCQS 00033 ATCC 25922 assessed as zone of inhibition at 5 mg/ml after 18 to 24 hrs by disc diffusion method; format: functional; settings: ATCC 25922 INCQS 00033, read-out: IZ
[3] = system: Escherichia coli; assay: Antimicrobial activity against Escherichia coli INCQS 00033 ATCC 25922 after 24 hrs by microdilution assay; format: functional; settings: ATCC 25922 INCQS 00033, 24 h
[4] = system: Staphylococcus aureus; assay: Antimicrobial activity against methicillin-resistant Staphylococcus aureus BMB9393 assessed as zone of inhibition at 5 mg/ml after 18 to 24 hrs by disc diffusion method; format: functional; settings: read-out: IZ
[5] = system: Staphylococcus aureus; assay: Antimicrobial activity against Staphylococcus aureus INCQS 00015 ATCC 25923 assessed as zone of inhibition at 5 mg/ml after 18 to 24 hrs by disc diffusion method; format: functional; settings: read-out: IZ
[6] = system: Staphylococcus aureus; assay: Antimicrobial activity against methicillin-resistant Staphylococcus aureus BMB9393 at 256 ug/ml after 24 hrs by microdilution assay; format: functional, organism-based
[7] = system: Pseudomonas aeruginosa; assay: Ratio of MBC99.9 to MIC for Pseudomonas aeruginosa INCQS 00099 ATCC 27853; format: functional
In short: (§1)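 MBC/MIC ratio from the 24 h, 37°C microdilution MIC and the agar-plating MBC (99.9% growth inhibition). A ratio ≤2 was classed as bactericidal and ≥4 as bacteriostatic.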

[8] = system: Staphylococcus simulans; assay: Bactericidal activity against Staphylococcus simulans INCQS 00254 ATCC 27851 at 256 ug/ml incubated for 24 hrs followed by transfer of microbial suspension to agar plates and measured after 24 hrs post transfer by resazurin dye-based colorimetric analysis; format: functional, organism-based
In short: (§2)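 For MBC, 10 µL from each clear MIC well was plated on agar and incubated 24 h at 37°C. MBC is the minimum concentration inhibiting 99.9% of growth. […] Triplicate.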

[9] = system: Pseudomonas aeruginosa; assay: Bactericidal activity against Pseudomonas aeruginosa INCQS 00099 ATCC 27853 incubated for 24 hrs followed by transfer of microbial suspension to agar plates and measured after 24 hrs post transfer by resazurin dye-based colorimetric analysis; format: functional; settings: INCQS 00099 ATCC 27853, 24 h, read-out: MBC99.9; in short: as §2
[10] = system: Proteus mirabilis; assay: Antimicrobial activity against Proteus mirabilis INCQS 00095 ATCC 15290 assessed as zone of inhibition at 5 mg/ml after 18 to 24 hrs by disc diffusion method; format: functional; settings: read-out: IZ
[11] = system: Escherichia coli; assay: Bactericidal activity against Escherichia coli INCQS 00033 ATCC 25922 incubated for 24 hrs followed by transfer of microbial suspension to agar plates and measured after 24 hrs post transfer by resazurin dye-based colorimetric analysis; format: functional; settings: ATCC 25922 INCQS 00033, 24 h, read-out: MBC99.9; in short: as §2
[12] = system: Klebsiella pneumoniae; assay: Antimicrobial activity against Klebsiella pneumoniae INCQS 00083 ATCC 4352 assessed as zone of inhibition at 5 mg/ml after 18 to 24 hrs by disc diffusion method; format: functional; settings: read-out: IZ
[13] = system: Staphylococcus simulans; assay: Antimicrobial activity against Staphylococcus simulans INCQS 00254 ATCC 27851 at 256 ug/ml after 24 hrs by microdilution assay; format: functional, organism-based
[14] = system: Escherichia coli; assay: Ratio of MBC99.9 to MIC for Escherichia coli INCQS 00033 ATCC 25922; format: functional, ATCC 25922 INCQS 00033; in short: as §1
[15] = system: Staphylococcus epidermidis; assay: Bactericidal activity against Staphylococcus epidermidis INCQS 00016 ATCC 12228 at 256 ug/ml incubated for 24 hrs followed by transfer of microbial suspension to agar plates and measured after 24 hrs post transfer by resazurin dye-based colorimetric analysis; format: functional, organism-based; settings: ATCC 12228 INCQS 00016; in short: as §2
[16] = system: Pseudomonas aeruginosa; assay: Antimicrobial activity against Pseudomonas aeruginosa INCQS 00099 ATCC 27853 assessed as zone of inhibition at 5 mg/ml after 18 to 24 hrs by disc diffusion method; format: functional; settings: read-out: IZ
[17] = system: Staphylococcus epidermidis; assay: Antimicrobial activity against Staphylococcus epidermidis INCQS 00016 ATCC 12228 assessed as zone of inhibition at 5 mg/ml after 18 to 24 hrs by disc diffusion method; format: functional; settings: ATCC 12228 INCQS 00016, read-out: IZ
[18] = system: Staphylococcus aureus; assay: Bactericidal activity against Staphylococcus aureus INCQS 00015 ATCC 25923 at 256 ug/ml incubated for 24 hrs followed by transfer of microbial suspension to agar plates and measured after 24 hrs post transfer by resazurin dye-based colorimetric analysis; format: functional, organism-based; in short: as §2
[19] = system: Staphylococcus simulans; assay: Antimicrobial activity against Staphylococcus simulans INCQS 00254 ATCC 27851 assessed as zone of inhibition at 5 mg/ml after 18 to 24 hrs by disc diffusion method; format: functional; settings: read-out: IZ
[20] = system: Enterococcus faecalis; assay: Antimicrobial activity against Enterococcus faecalis INCQS 00234 ATCC 29212 assessed as zone of inhibition at 5 mg/ml after 18 to 24 hrs by disc diffusion method; format: functional; settings: ATCC 29212 INCQS 00234, read-out: IZ
[21] = system: Pseudomonas aeruginosa; assay: Antimicrobial activity against Pseudomonas aeruginosa INCQS 00099 ATCC 27853 after 24 hrs by microdilution assay; format: functional; settings: INCQS 00099 ATCC 27853, 24 h
[22] = system: Staphylococcus aureus; assay: Bactericidal activity against methicillin-resistant Staphylococcus aureus BMB9393 at 256 ug/ml incubated for 24 hrs followed by transfer of microbial suspension to agar plates and measured after 24 hrs post transfer by resazurin dye-based colorimetric analysis; format: functional, organism-based
In short: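 From MIC wells with no visible growth, 10 µL is transferred to agar plates and incubated 24 h at 37°C. MBC is the minimum concentration inhibiting 99.9% of growth. […] Triplicate.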

[23] = Hemolytic activity against human erythrocytes assessed as hemolysis at 200 ug/ml after 3 hrs by spectrophotometric analysis relative to control; format: ADME, cell-based, Erythrocyte; settings: read-out: Activity
In short: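 Erythrocytes collected in citrate tubes, washed three times with PBS pH 7.4 by centrifugation and resuspended in PBS. Incubated with compounds at 200 µg/mL for 3 h at 37°C. Released hemoglobin was read in the supernatant at 545 nm against 1% Triton X-100 (complete lysis) and 1% DMSO (negative control). Below 10% hemolysis was taken as hemocompatible. Three independent experiments.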

[24] = system: Staphylococcus aureus; assay: Antimicrobial activity against Staphylococcus aureus INCQS 00015 ATCC 25923 at 256 ug/ml after 24 hrs by microdilution assay; format: functional, organism-based

In the case of `CC1(C)O[C@H]2O[C@H](CNC3=C(Cl)C(=O)c4ccccc4C3=O)[C@H](O)[C@H]2O1`, the Activity [1] was “inactive”, the zone of inhibition at 5000 µg/mL [2] was 17 mm and the MIC [3] was 4 µg/mL (≈ 10.5 µM). For the same compound, the zone of inhibition at 5000 µg/mL [4] was 0 mm, the zone of inhibition at 5000 µg/mL [5] was 14 mm and the Activity [6] was “inactive”. For the same compound, the Ratio [7] was 1, the Activity [8] was “inactive” and the MBC [9] was 8 µg/mL (≈ 21.1 µM). For the same compound, the zone of inhibition at 5000 µg/mL [10] was 0 mm, the MBC [11] was 4 µg/mL (≈ 10.5 µM) and the zone of inhibition at 5000 µg/mL [12] was 0 mm. The Activity [13] was “inactive”, the Ratio [14] was 1 and the Activity [15] was “inactive”. The zone of inhibition at 5000 µg/mL [16] was 21 mm, the zone of inhibition at 5000 µg/mL [17] was 15 mm and the Activity [18] was “inactive”. It also gave a zone of inhibition at 5000 µg/mL [19] of 13 mm, a zone of inhibition at 5000 µg/mL [20] of 0 mm and an MIC [21] of 8 µg/mL (≈ 21.1 µM). The Activity [22] was “inactive”, the hemolysis at 3 h, 200 ug/ml [23] was 10.1 to 14.4% and the Activity [24] was “inactive”.
With `CC1(C)O[C@H]2O[C@H](CNC3=C(Br)C(=O)c4ccccc4C3=O)[C@H](O)[C@H]2O1` the Activity [1] was “inactive”, the zone of inhibition at 5000 µg/mL [2] was 12 mm and the MIC [3] was 16 µg/mL (≈ 37.7 µM). The zone of inhibition at 5000 µg/mL [4] was 0 mm, the zone of inhibition at 5000 µg/mL [5] was 8 mm and the Activity [6] was “inactive”. The Ratio [7] was 1, the Activity [8] was “inactive” and the MBC [9] was 16 µg/mL (≈ 37.7 µM). It also gave a zone of inhibition at 5000 µg/mL [10] of 0 mm, an MBC [11] of 16 µg/mL (≈ 37.7 µM) and a zone of inhibition at 5000 µg/mL [12] of 0 mm. For the same compound, the Activity [13] was “inactive”, the Ratio [14] was 1 and the Activity [15] was “inactive”. The zone of inhibition at 5000 µg/mL [16] was 16 mm, the zone of inhibition at 5000 µg/mL [17] was 10 mm and the Activity [18] was “inactive”. For the same compound, the zone of inhibition at 5000 µg/mL [19] was 9 mm, the zone of inhibition at 5000 µg/mL [20] was 0 mm and the MIC [21] was 16 µg/mL (≈ 37.7 µM). The Activity [22] was “inactive”, the hemolysis at 3 h, 200 ug/ml [23] was under 10% and the Activity [24] was “inactive”.
For `CO[C@@H]1O[C@H](CNC2=C(Br)C(=O)c3ccccc3C2=O)[C@H]2OC(C)(C)O[C@@H]12`, the Activity [1] was “inactive”, the zone of inhibition at 5000 µg/mL [2] was 16 mm and the MIC [3] was 32 µg/mL (≈ 73 µM). For the same compound, the zone of inhibition at 5000 µg/mL [4] was 0 mm, the zone of inhibition at 5000 µg/mL [5] was 8 mm and the Activity [6] was “inactive”. For the same compound, the Ratio [7] was 1, the Activity [8] was “inactive” and the MBC [9] was 34 µg/mL (≈ 77.6 µM). For the same compound, the zone of inhibition at 5000 µg/mL [10] was 0 mm, the MBC [11] was 32 µg/mL (≈ 73 µM) and the zone of inhibition at 5000 µg/mL [12] was 0 mm. For the same compound, the Activity [13] was “inactive”, the Ratio [14] was 1 and the Activity [15] was “inactive”. The zone of inhibition at 5000 µg/mL [16] was 13 mm, the zone of inhibition at 5000 µg/mL [17] was 10 mm and the Activity [18] was “inactive”. It also gave a zone of inhibition at 5000 µg/mL [19] of 8 mm, a zone of inhibition at 5000 µg/mL [20] of 0 mm and an MIC [21] of 64 µg/mL (≈ 146 µM). The Activity [22] was “inactive”, the hemolysis at 3 h, 200 ug/ml [23] was under 10% and the Activity [24] was “inactive”.
In the case of `CC1(C)O[C@H]2[C@@H](O1)[C@@H](CNC1=C(Cl)C(=O)c3ccccc3C1=O)O[C@@H]1OC(C)(C)O[C@@H]12`, the Activity [1] was “inactive”, the zone of inhibition at 5000 µg/mL [2] was 12 mm and the MIC [3] was 16 µg/mL (≈ 35.6 µM). For the same compound, the zone of inhibition at 5000 µg/mL [4] was 0 mm, the zone of inhibition at 5000 µg/mL [5] was 9 mm and the Activity [6] was “inactive”. For the same compound, the Ratio [7] was 1, the Activity [8] was “inactive” and the MBC [9] was 32 µg/mL (≈ 71.1 µM). The zone of inhibition at 5000 µg/mL [10] was 0 mm, the MBC [11] was 16 µg/mL (≈ 35.6 µM) and the zone of inhibition at 5000 µg/mL [12] was 0 mm. The Activity [13] was “inactive”, the Ratio [14] was 1 and the Activity [15] was “inactive”. The zone of inhibition at 5000 µg/mL [16] was 13 mm, the zone of inhibition at 5000 µg/mL [17] was 8 mm and the Activity [18] was “inactive”. The zone of inhibition at 5000 µg/mL [19] was 0 mm, the zone of inhibition at 5000 µg/mL [20] was 0 mm and the MIC [21] was 32 µg/mL (≈ 71.1 µM). The Activity [22] was “inactive”, the hemolysis at 3 h, 200 ug/ml [23] was under 10% and the Activity [24] was “inactive”.
